Laboratory results reported in ChEMBL document CHEMBL1128224 (J Med Chem, 1995).

What was measured:
[1] = biological target: Mu-type opioid receptor (Cavia porcellus, UniProt P97266); assay: The opioid receptor affinity(Ki) was evaluated by competition with [3H]DAMGO (mu) on guinea pig brain membranes; set-up: species or system Membrane
[2] = biological target: T1, Opioid receptors; delta & kappa (Homo sapiens) (UniProt P41145+P41143); assay: Selectivity as the ratio of Ki value towards kappa receptor to that of delta 1 receptor.; type: protein assay
[3] = biological target: Delta-type opioid receptor (Mus musculus) (UniProt P32300); assay: IC50 ratio was measured on DADLE (delta) in the mouse vas deferens (MVD) preparation
[4] = biological target: T2, Opioid receptors; mu & delta (Homo sapiens) (UniProt P41143+P35372); assay: Selectivity as the ratio of Ki value towards mu receptor to that of delta 1 receptor.; type: protein assay
[5] = biological target: Delta-type opioid receptor (Mus musculus) (UniProt P32300); assay: The antagonist potencies mediated through […] were expressed as Ke values calculated on DADLE(delta) in the mouse vas deferens(MVD) preparation; type: functional
Summary of the method: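 In electrically stimulated mouse vas deferens with DADLE as agonist, antagonist was preincubated 15 min at 100 nM unless otherwise specified. Ke = [antagonist]/(IC50 ratio − 1) from the Schild relationship, averaged over at least three IC50 ratio determinations.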

[6] = biological target: Kappa-type opioid receptor (Cavia porcellus) (UniProt P41144); assay: IC50 ratio was measured on ethylketazocine (Opioid receptor kappa 1) in the guinea pig ileal longitudinal muscle(GPI) preparation
[7] = biological target: T2, Opioid receptors; mu & delta (Homo sapiens); assay: Selectivity as the ratio of IC50 value against delta receptor to that of mu receptor.; type: protein assay
[8] = biological target: Mu-type opioid receptor (Cavia porcellus) (UniProt P97266); assay: IC50 ratio was measured on Morphine(mu) in the guinea pig ileal longitudinal muscle(GPI) preparation; type: tissue-based; conditions: Muscle tissue
[9] = biological target: T1, Opioid receptors; delta & kappa (Homo sapiens); assay: Selectivity as the ratio of IC50 value against delta receptor to that of kappa receptor.; type: protein assay
[10] = biological target: Kappa-type opioid receptor (Cavia porcellus, UniProt P41144); assay: The opioid receptor affinity(Ki) was evaluated by competition with 9 (Opioid receptor kappa 1) on guinea pig brain membranes; set-up: species or system Membrane
[11] = biological target: Kappa-type opioid receptor (Mus musculus) (UniProt P33534); assay: Antagonist activity against the kappa opioid receptor using U-50,488H as agonist at 20 pmol/kg (icv) was determined as ratio of ED50 of antagonist to the control (ED50 of control = 27.3 (8.5-52.8) umol/kg); type: functional
[12] = Ratio of iv dose to that of icv.; type: functional
Summary of the method: (§1)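 In the mouse tail-flick assay against DPDPE-induced antinociception, the antagonist was given icv or iv. […] The iv/icv value is the ratio of these two doses.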

[13] = test system: Mus musculus; assay: Intracerebroventricular dose required to produce an equivalnet antagonism of DPDPE-induced antinociception.; type: functional; summary of the method: as §1
[14] = test system: Mus musculus; assay: Intravenous dose required to produce an equivalnet antagonism of DPDPE-induced antinociception.; type: functional; summary of the method: as §1
[15] = biological target: Mu-type opioid receptor (Mus musculus) (UniProt P42866); assay: Antagonist activity against the mu opioid receptor using morphine as agonist at 20 pmol/kg (icv) was determined as ratio of ED50 of antagonist to the control (ED50 of control = 9.7 (8.6-10.9) umol/kg); type: functional
[16] = biological target: Delta-type opioid receptor (Mus musculus) (UniProt P32300); assay: (§2) Antagonist activity against the delta1 opioid receptor using DPDPE as agonist at 20 pmol/kg (icv) was determined as ratio of ED50 of antagonist to the control (ED50 of control = 8.6 (6.5-11.1) nmol/kg); type: functional
[17] = as §2; type: functional
[18] = biological target: Delta-type opioid receptor (Homo sapiens) (UniProt P41143); conditions: 0.8 umol/kg

Structure (SMILES) | Ki [1] | Selectivity [2] | IC50 ratio [3] | Selectivity [4] | Ke [5] | IC50 ratio [6] | Selectivity [7] | IC50 ratio [8] | Selectivity [9] | Ki [10] | ED50 ratio [11] | Ratio [12] | Dose [13] | Dose [14] | ED50 ratio [15] | ED50 ratio [16] | ED50 ratio [17] | ED50 ratio [18]
NCCC[C@@H](NC(=O)c1cccc2c3c([nH]c12)[C@@H]1Oc2c(O)ccc4c2C12CCN(CC1CC1)C(C4)[C@]2(O)C3)C(=O)O (some centres not stated) | 136 nM | 320 | 58 | 756 | 1.8 nM | 0.9 | 20 | 3 | 63 | 57 nM | – | – | – | – | – | – | – | –
O=C(O)CNC(=O)c1cccc2c3c([nH]c12)[C@@H]1Oc2c(O)ccc4c2C12CCN(CC1CC1)C(C4)[C@]2(O)C3 (some centres not stated) | 206 nM | 30000 | 32 | 38200 | 3.2 nM | 1.1 | 21 | 1.5 | 30 | – | 0.8 | 112766 | 4.7 pM/kg | 0.53 µM/kg | 0.9 | 5.3 | – | –
NCCCC[C@@H](NC(=O)c1cccc2c3c([nH]c12)[C@@H]1Oc2c(O)ccc4c2C12CCN(CC1CC1)C(C4)[C@]2(O)C3)C(=O)O (some centres not stated) | 219 nM | 134 | 20 | 719 | 5.2 nM | 1.1 | 20 | 1 | 20 | 41 nM | – | – | – | – | – | – | – | –
N=C(N)NCCC[C@@H](NC(=O)c1cccc2c3c([nH]c12)[C@@H]1Oc2c(O)ccc4c2C12CCN(CC1CC1)C(C4)[C@]2(O)C3)C(=O)O (some centres not stated) | 333 nM | 1180 | 31 | 2100 | 3.3 nM | 1.2 | 24 | 1.3 | 27 | 188 nM | – | – | – | – | – | – | – | –
O=C(O)c1cccc2c3c([nH]c12)[C@@H]1Oc2c(O)ccc4c2C12CCN(CC1CC1)C(C4)[C@]2(O)C3 (some centres not stated) | 24 nM | 3250 | 25 | 1850 | 0.4 nM | 1 | 122 | 2 | 231 | – | – | – | – | – | – | – | – | –
O=C(O)C[C@@H](NC(=O)c1cccc2c3c([nH]c12)[C@@H]1Oc2c(O)ccc4c2C12CCN(CC1CC1)C(C4)[C@]2(O)C3)C(=O)O (some centres not stated) | 368 nM | 6250 | 89 | 2570 | 1.1 nM | 2.1 | 67 | 1.3 | 30 | 893 nM | – | – | 12.5 pM/kg | 0.62 µM/kg | 1 | – | 2.6 | 2.3
Oc1ccc2c3c1O[C@H]1c4[nH]c5ccccc5c4C[C@@]4(O)[C@@H](C2)N(CC2CC2)CC[C@]314 [NALTRINDOLE] | – | – | – | – | 0.2 nM | – | – | – | – | – | – | – | 300 pM/kg | 2.19 µM/kg | – | – | – | –
